Data: PMC6698915 (Cancer chemotherapy and pharmacology, 2015)
“Also recorded” adds a separate entry of the source.

How the values were obtained:
[1] = system: patients with advanced solid tumors; assay: Phase Ib 3 + 3 dose escalation: DLT, MTD and recommended phase II dose; format: in vivo, human
PTEN-deficient tumor = details: buparlisib plus cisplatin; cited from earlier work
advanced solid tumors = assay: Antitumor efficacy; format: in vivo, human
Procedure, shortened: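 Open-label single-centre 3+3 trial in advanced solid tumors. Oral PI3K-inhibitor test compound was given at 50, 80 or 100 mg/day continuously. […] Imaging after each even-numbered cycle; best response per RECIST. FFPE tumor PTEN IHC scored 0/1+/2+.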

[2] = system: patients with advanced solid tumors; assay: Adverse events; format: in vivo, human
[3] = system: patients with advanced solid tumors; details: cited from earlier work
[4] = system: class IA PI3K paralogues (p110α, β, and δ); details: cited from earlier work
[5] = 25 patients measurable by RECIST, both groups
[6] = Group 1 (n = 16 subjects), with carboplatin + paclitaxel q21 days
[7] = Group 2 (n = 14 subjects), with carboplatin + weekly paclitaxel q28 days

Nc1cc(C(F)(F)F)c(-c2cc(N3CCOCC3)nc(N3CCOCC3)n2)cn1 [buparlisib]
DLTs ([1]; Group 1, DL2 buparlisib 80 mg/day, three patients): no DLTs
DLTs ([1]; Group 1, DL3 buparlisib 100 mg/day, six evaluable subjects): no DLTs
DLT description ([1]; Group 1, dose level 1, 50 mg/day, NSCLC, 50 F): Grade 3 alkaline phosphatase elevation
MTD for buparlisib ([1]; Group 1: carboplatin AUC 5 + paclitaxel 175 mg/m^2 day 1, 21-day cycle, pegfilgrastim): 100 mg/day
phase II recommended dose of buparlisib ([1]; Group 1 regimen): 100 mg/day
DLTs ([1]; Group 2, DL1 buparlisib 50 mg/day, three patients): no DLTs
DLTs ([1]; Group 2, DL2 buparlisib 80 mg/day, first three patients): no DLTs
subjects who completed cycle 1 without DLT ([1]; Group 2, DL2 buparlisib 80 mg/day, six enrolled): five of six
DLT description ([1]; Group 2, dose level 3, 100 mg/day, NPC, 50 M): Grade 3 uncomplicated neutropenia >7 days
DLT description ([1]; Group 2, dose level 3, 100 mg/day, thyroid cancer, 61 F): Grade 3 uncomplicated neutropenia with grade 2 thrombocytopenia >7 days
MTD for buparlisib ([1]; Group 2: carboplatin AUC 5 day 1 + paclitaxel 80 mg/m^2 days 1, 8, 15, 28-day cycle, no growth factor): 80 mg/day
phase II recommended dose of buparlisib ([1]; Group 2 regimen): 80 mg/day
effect of combination in PTEN-deficient xenograft (PTEN-deficient tumor): synthetic lethality was achieved
best response: confirmed partial response (PR) (advanced solid tumors; [5]): four
best response: progression of disease (advanced solid tumors; [5]): three
confirmed objective response rate (advanced solid tumors; 25 patients with measurable disease, Groups 1 and 2 (1 CR, 4 PRs; 5/25)): 20%
patients with reductions in measurable disease of at least 20 % and/or at least six cycles (advanced solid tumors; of patients who completed at least one cycle (18/25)): 72%
patients with reductions in measurable disease of at least 20 % and/or at least six cycles (advanced solid tumors; of patients who received any study treatment (18/30)): 60%
duration of disease control (advanced solid tumors; one person, metastatic parotid carcinoma to bone, loss of PTEN expression, Group 2): approximately 20 months
alkaline phosphatase nadir (advanced solid tumors; same parotid carcinoma patient, baseline 236, normal range 45–129 U/L): 80 U/L
outcome in patients with loss of PTEN expression (advanced solid tumors; three patients, PTEN IHC score = 0): all derived clinical benefit from treatment; also recorded: experienced objective radiographic tumor reductions or clinical benefit
ALT and/or AST elevation, any grade [2, 6]: 9 (56) n (%)
ALT and/or AST elevation, ≥Grade 3 [2, 6]: 2 (13) n (%)
Alkaline phosphatase, increased, any grade [2, 6]: 14 (88) n (%)
Alkaline phosphatase, increased, ≥Grade 3 [2, 6]: 2 (13) n (%)
Alopecia, any grade [2, 6]: 14 (88) n (%)
Anemia, any grade [2, 6]: 13 (81) n (%)
Anemia, ≥Grade 3 [2, 6]: 2 (13) n (%)
Anorexia, any grade [2, 6]: 13 (81) n (%)
Anorexia, ≥Grade 3 [2, 6]: 1 (6) n (%)
Anxiety, any grade [2, 6]: 6 (38) n (%)
Anxiety, ≥Grade 3 [2, 6]: 0 n (%)
Arthralgia, any grade [2, 6]: 13 (81) n (%)
Arthralgia, ≥Grade 3 [2, 6]: 1 (6) n (%)
Constipation, any grade [2, 6]: 11 (69) n (%)
Constipation, ≥Grade 3 [2, 6]: 0 n (%)
Cough, any grade [2, 6]: 9 (56) n (%)
Cough, ≥Grade 3 [2, 6]: 0 n (%)
Depressed mood, any grade [2, 6]: 6 (38) n (%)
Depressed mood, ≥Grade 3 [2, 6]: 1 (6) n (%)
Diarrhea, any grade [2, 6]: 14 (88) n (%)
Diarrhea, ≥Grade 3 [2, 6]: 1 (6) n (%)
Dizziness, any grade [2, 6]: 10 (63) n (%)
Dizziness, ≥Grade 3 [2, 6]: 0 n (%)
Dyspnea, any grade [2, 6]: 11 (69) n (%)
Dyspnea, ≥Grade 3 [2, 6]: 0 n (%)
Fatigue, any grade [2, 6]: 14 (88) n (%)
Fatigue, ≥Grade 3 [2, 6]: 1 (6) n (%)
Hypercholesterolemia, any grade [2, 6]: 7 (44) n (%)
Hypercholesterolemia, ≥Grade 3 [2, 6]: 0 n (%)
Hyperglycemia, any grade [2, 6]: 15 (94) n (%)
Hyperglycemia, ≥Grade 3 [2, 6]: 2 (13) n (%)
Hypertension, any grade [2, 6]: 6 (38) n (%)
Hypertension, ≥Grade 3 [2, 6]: 0 n (%)
Hypertriglyceridemia, any grade [2, 6]: 7 (44) n (%)
Hypertriglyceridemia, ≥Grade 3 [2, 6]: 0 n (%)
Hypoalbuminemia, any grade [2, 6]: 14 (88) n (%)
Hypoalbuminemia, ≥Grade 3 [2, 6]: 0 n (%)
Hypocalcemia, any grade [2, 6]: 6 (38) n (%)
Hypocalcemia, ≥Grade 3 [2, 6]: 1 (6) n (%)
Hypomagnesemia, any grade [2, 6]: 10 (63) n (%)
Hypomagnesemia, ≥Grade 3 [2, 6]: 0 n (%)
Hyponatremia, any grade [2, 6]: 8 (50) n (%)
Hyponatremia, ≥Grade 3 [2, 6]: 3 (19) n (%)
Hypophosphatemia, any grade [2, 6]: 2 (13) n (%)
Hypophosphatemia, ≥Grade 3 [2, 6]: 2 (13) n (%)
INR, increased, any grade [2, 6]: 6 (38) n (%)
INR, increased, ≥Grade 3 [2, 6]: 0 n (%)
Leukopenia, any grade [2, 6]: 12 (75) n (%)
Leukopenia, ≥Grade 3 [2, 6]: 2 (13) n (%)
Lymphopenia, any grade [2, 6]: 12 (75) n (%)
Lymphopenia, ≥Grade 3 [2, 6]: 12 (75) n (%)
Mucositis, oral, any grade [2, 6]: 6 (38) n (%)
Mucositis, oral, ≥Grade 3 [2, 6]: 0 n (%)
Myalgia, any grade [2, 6]: 11 (69) n (%)
Myalgia, ≥Grade 3 [2, 6]: 1 n (%)
Nausea, any grade [2, 6]: 12 (75) n (%)
Nausea, ≥Grade 3 [2, 6]: 0 n (%)
Neuropathy, sensory, any grade [2, 6]: 7 (44) n (%)
Neuropathy, sensory, ≥Grade 3 [2, 6]: 1 (6) n (%)
Neutropenia, any grade [2, 6]: 4 (25) n (%)
Neutropenia, ≥Grade 3 [2, 6]: 2 (13) n (%)
Rash, skin toxicity, any grade [2, 6]: 13 (81) n (%)
Rash, skin toxicity, ≥Grade 3 [2, 6]: 0 n (%)
Thrombocytopenia, any grade [2, 6]: 13 (81) n (%)
Thrombocytopenia, ≥Grade 3 [2, 6]: 3 (19) n (%)
incidence rate of ≥grade 3 leukopenia ([2]; Group 2): 64%
incidence rate of ≥grade 3 neutropenia ([2]; Group 2): 79%
ALT and/or AST elevation, any grade [2, 7]: 6 (43) n (%)
ALT and/or AST elevation, ≥Grade 3 [2, 7]: 1 (7) n (%)
Alkaline phosphatase, elevated, any grade [2, 7]: 5 (36) n (%)
Alkaline phosphatase, elevated, ≥Grade 3 [2, 7]: 1 (7) n (%)
Alopecia, any grade [2, 7]: 11 (79) n (%)
Anemia, any grade [2, 7]: 14 (100) n (%)
Anemia, ≥Grade 3 [2, 7]: 1 (7) n (%)
Anorexia, any grade [2, 7]: 9 (64) n (%)
Anorexia, ≥Grade 3 [2, 7]: 0 n (%)
Anxiety, any grade [2, 7]: 5 (36) n (%)
Anxiety, ≥Grade 3 [2, 7]: 0 n (%)
Arthralgia, any grade [2, 7]: 7 (50) n (%)
Arthralgia, ≥Grade 3 [2, 7]: 0 n (%)
Constipation, any grade [2, 7]: 8 (57) n (%)
Constipation, ≥Grade 3 [2, 7]: 0 n (%)
Cough, any grade [2, 7]: 8 (57) n (%)
Cough, ≥Grade 3 [2, 7]: 0 n (%)
Diarrhea, any grade [2, 7]: 7 (50) n (%)
Diarrhea, ≥Grade 3 [2, 7]: 0 n (%)
Dyspepsia, any grade [2, 7]: 6 (43) n (%)
Dyspepsia, ≥Grade 3 [2, 7]: 0 n (%)
Fatigue, any grade [2, 7]: 11 (79) n (%)
Fatigue, ≥Grade 3 [2, 7]: 2 (14) n (%)
Hypercholesterolemia, any grade [2, 7]: 9 (64) n (%)
Hypercholesterolemia, ≥Grade 3 [2, 7]: 0 n (%)
Hyperglycemia, any grade [2, 7]: 14 (100) n (%)
Hyperglycemia, ≥Grade 3 [2, 7]: 0 n (%)
Hypertension, any grade [2, 7]: 6 (43) n (%)
Hypertension, ≥Grade 3 [2, 7]: 0 n (%)
Hypertriglyceridemia, any grade [2, 7]: 8 (57) n (%)
Hypertriglyceridemia, ≥Grade 3 [2, 7]: 1 (7) n (%)
Hypoalbuminemia, any grade [2, 7]: 13 (93) n (%)
Hypoalbuminemia, ≥Grade 3 [2, 7]: 0 n (%)
Hypocalcemia, any grade [2, 7]: 5 (36) n (%)
Hypocalcemia, ≥Grade 3 [2, 7]: 0 n (%)
Hypokalemia, any grade [2, 7]: 5 (36) n (%)
Hypokalemia, ≥Grade 3 [2, 7]: 1 (7) n (%)
Hypomagnesemia, any grade [2, 7]: 7 (50) n (%)
Hypomagnesemia, ≥Grade 3 [2, 7]: 0 n (%)
Hyponatremia, any grade [2, 7]: 6 (43) n (%)
Hyponatremia, ≥Grade 3 [2, 7]: 0 n (%)
Leukopenia, any grade [2, 7]: 14 (100) n (%)
Leukopenia, ≥Grade 3 [2, 7]: 9 (64) n (%)
Lymphopenia, any grade [2, 7]: 7 (50) n (%)
Lymphopenia, ≥Grade 3 [2, 7]: 7 (50) n (%)
Mucositis, oral, any grade [2, 7]: 5 (36) n (%)
Mucositis, oral, ≥Grade 3 [2, 7]: 2 (14) n (%)
Myalgia, any grade [2, 7]: 5 (36) n (%)
Myalgia, ≥Grade 3 [2, 7]: 0 n (%)
Nausea, any grade [2, 7]: 10 (71) n (%)
Nausea, ≥Grade 3 [2, 7]: 0 n (%)
Neuropathy, sensory, any grade [2, 7]: 5 (36) n (%)
Neuropathy, sensory, ≥Grade 3 [2, 7]: 0 n (%)
Neutropenia, any grade [2, 7]: 13 (93) n (%)
Neutropenia, ≥Grade 3 [2, 7]: 11 (79) n (%)
Pain, not otherwise specified, any grade [2, 7]: 5 (36) n (%)
Pain, not otherwise specified, ≥Grade 3 [2, 7]: 0 n (%)
Rash, skin toxicity, any grade [2, 7]: 8 (57) n (%)
Rash, skin toxicity, ≥Grade 3 [2, 7]: 0 n (%)
Thrombocytopenia, any grade [2, 7]: 13 (93) n (%)
Thrombocytopenia, ≥Grade 3 [2, 7]: 0 n (%)
febrile neutropenia ([2]; both groups): no episodes of febrile neutropenia
treatment-related deaths ([2]; both groups): no treatment-related deaths
maximum tolerated dose (MTD) of buparlisib monotherapy [3]: 100 mg/day
most common adverse events ([3]; monotherapy, 83 patients, dose escalation and expansion): decreased appetite, diarrhea, nausea, hyperglycemia, and rash
patients with radiographic responses ([3]; monotherapy, among 83 patients, one confirmed, three unconfirmed): Four
inhibition of class IA PI3K paralogues [4]: potently inhibits
